Experimental data from ChEMBL document CHEMBL1133659, “3,4-dihydro-2(1H)-quinolinone as a novel antidepressant drug: synthesis and pharmacology of 1-[3-[4-(3-chlorophenyl)-1-piperazinyl]propyl]-3,4- dihydro-5-methoxy-2(1H)-quinolinone and its derivatives” (J Med Chem, 2000).

Assays:
[1] = biological target: T1, Sigma non-opioid intracellular receptor 1 (Rattus norvegicus, UniProt Q9R0C9); assay: Binding affinity for sigma receptor was evaluated by the inhibitory effect on [3H]DTG to rat whole brain membranes; type: cell membranes
T1 sequence (Q9R0C9 whole entry): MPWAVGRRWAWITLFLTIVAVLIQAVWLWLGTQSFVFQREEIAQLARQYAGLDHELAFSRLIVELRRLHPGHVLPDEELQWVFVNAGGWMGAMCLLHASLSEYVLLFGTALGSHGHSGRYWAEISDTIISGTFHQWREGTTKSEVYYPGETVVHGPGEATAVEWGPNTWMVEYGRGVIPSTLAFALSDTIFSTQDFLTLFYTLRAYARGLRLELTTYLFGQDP
Method in brief: (§1)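 Bound ligand collected by filtration onto PEI-soaked filters and counted by scintillation; nonspecific binding defined with haloperidol. IC50 by nonlinear least-squares fit; mean ± SE of three experiments, or a single experiment where no SE is given.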

Mus musculus [2] = species on record: Mus musculus; assay: Effect on the sleeping time of mice before halothane load (control group); type: functional
Method in brief: (§2)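 Groups of 10 mice received compound orally 1 h before testing, at 100 mg/kg unless another dose is noted. Vehicle was 0.5% gum arabic in 0.9% saline, and controls received vehicle alone. Mice were exposed to 4% halothane in air at 2 L/min. Sleeping time ran from loss to recovery of righting reflex (mean ± SE s), expressed as % of control. Two-tailed t-test was used.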

Mus musculus [3] = assay: Effect on the sleeping time of mice anesthetized with halothane (treated group); type: functional; method in brief: as §2
Mus musculus [4] = assay: Effect on Immobility Time in the Forced-Swimming Test in Mice at the dose of 0 mg/kg po; type: functional
Method in brief: (§3)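 Mice, 8 per group. Dosing was oral, either as a single dose 1 h before testing on day 2 or repeated once daily for 4 days. Each mouse swam 6 min in a cylinder with 6 cm of water at 22-23 °C, and immobility was scored over the last 4 min. Results are mean ± SE seconds and % of control, analysed by one-way ANOVA with Dunnett's test.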

Mus musculus [5] = species on record: Mus musculus; assay: Effect on recovery time for coma induced in mice by cerebral concussion (control group); type: functional
Method in brief: (§4)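 Groups of 10 mice received compound orally 1 h before head concussion, at 100 mg/kg unless another dose is noted. Vehicle was 0.5% gum arabic in saline, and controls received vehicle alone. The read-out was time to reappearance of the righting reflex (mean ± SE s), expressed as % of control. Two-tailed t-test was used.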

Mus musculus [6] = species on record: Mus musculus; assay: Effect on recovery time for coma induced in mice by cerebral concussion (treated group); type: functional; method in brief: as §4
Mus musculus [7] = assay: Effect on Immobility Time in the Forced-Swimming Test in Mice at the dose of 10 mg/kg po; type: functional; method in brief: as §3
Mus musculus [8] = assay: Effect on Immobility Time in the Forced-Swimming Test in Mice at the dose of 1 mg/kg po; type: functional; method in brief: as §3
[9] = biological target: T1, Sigma non-opioid intracellular receptor 1; assay: Binding affinity for sigma receptor was evaluated by the inhibitory effect on [3H]DTG to rat whole brain membranes.; type: functional, cell membranes; method in brief: as §1
Mus musculus [10] = assay: Effect on the sleeping time of mice anesthetized with halothane (treated group) (p <0.01); type: functional; method in brief: as §2

Row | SMILES | IC50 [1] | Sleeping time (Mus musculus [2]) | Sleeping time (Mus musculus [3]) | RRT (Mus musculus [5]) | RRT (Mus musculus [6]) | other results
1 | Br.O=C1CCc2c(Cl)cccc2N1CCCN1CCN(c2cccc(O)c2)CC1 | 0.24 µM | 564 s | 529 s | – | – | –
2 | COc1cccc2c1CCC(=O)N2CCCN1CCN(c2cccc(Cl)c2)CC1.Cl | – | 566 s | <294 s | 180 s | <36 s | Time (Mus musculus [4]): 115 s; Time (Mus musculus [7]): <61 s; Time (Mus musculus [8]): <56 s
3 | COc1cccc2c1ccc(=O)n2CCCN1CCN(c2cccc(Br)c2)CC1 | – | – | – | 122 s | <70 s | –
4 | COc1cccc2c1CCC(=O)N2CCCN1CCN(c2ccc(Cl)cc2)CC1 | – | 465 s | 496 s | – | – | IC50 [9]: 0.46 µM
5 | COc1cccc2c1CCC(=O)N2CCCN1CCN(c2cccc(C)c2)CC1 | – | 353 s | 426 s | – | – | –
6 | COc1cccc2c1CCC(=O)N2CCCN1CCN(c2cccc(C(F)(F)F)c2)CC1 | 0.49 µM | 379 s | <250 s | 134 s | <48 s | –
7 | CC(=O)Nc1cccc(N2CCN(CCCN3C(=O)CCc4c(Cl)cccc43)CC2)c1 | 0.67 µM | 565 s | – | – | – | Sleeping time (Mus musculus [10]): <778 s
8 | COc1cccc2c1CCC(=O)N2CCCN1CCN(c2cccc(N)c2)CC1 | – | 553 s | <1380 s | – | – | –
9 | CC(C)Oc1cccc2c1CCC(=O)N2CCCN1CCN(c2cccc(Cl)c2)CC1 | – | 353 s | 304 s | – | – | –
10 | COc1cccc2c1CCC(=O)N2CCCN1CCN(c2cccc(F)c2)CC1 | – | 465 s | 600 s | – | – | –
11 | COc1cccc2c1ccc(=O)n2CCCN1CCN(c2cccc(C(F)(F)F)c2)CC1 | 0.82 µM | – | – | 128 s | <65 s | –
12 | O=c1ccc2ccc(O)cc2n1CCCN1CCN(c2ccc(F)cc2)CC1 | 1.32 µM | 561 s | 582 s | – | – | –
13 | O=c1ccc2ccccc2n1CCCN1CCN(c2cccc(Cl)c2)CC1 | 0.62 µM | 616 s | 704 s | 138 s | 111 s | –
14 | COc1cccc(N2CCN(CCCN3C(=O)CCc4c(Cl)cccc43)CC2)c1 | 0.13 µM | 548 s | <277 s | 132 s | <36 s | –
15 | O=C1CCc2c(Cl)cccc2N1CCCN1CCN(c2cccc(Cl)c2)CC1 | – | 548 s | 677 s | – | – | –
16 | COc1ccc2c(c1)CCC(=O)N2CCCN1CCN(c2cccc(Cl)c2)CC1 | – | 566 s | <770 s | – | – | –
17 | COc1cccc(N2CCN(CCCN3C(=O)CCc4c(OC)cccc43)CC2)c1 | – | 478 s | 579 s | – | – | –
18 | O=C(Oc1ccc2c(c1)CCC(=O)N2CCCN1CCN(c2ccccc2)CC1)c1ccccc1 | – | 561 s | <1097 s | – | – | IC50 [9]: > 10 µM
19 | Cc1cccc(N2CCN(CCCOc3ccc4ccc(O)nc4c3)CC2)c1C | – | 311 s | <956 s | – | – | –
20 | COc1ccc2c(c1)N(CCCN1CCN(c3cccc(Cl)c3)CC1)C(=O)CC2 | – | 566 s | <1280 s | – | – | –
21 | COc1cccc2c1CCC(=O)N2CCCN1CCN(c2cccc([N+](=O)[O-])c2)CC1 | 0.87 µM | 553 s | <339 s | 141 s | <74 s | –

Row | SMILES | IC50 [1] | Sleeping time (Mus musculus [2]) | Sleeping time (Mus musculus [3]) | RRT (Mus musculus [5]) | RRT (Mus musculus [6]) | other results
22 | Nc1cccc2c1CCC(=O)N2CCCN1CCN(c2cccc(Cl)c2)CC1 | – | – | – | 128 s | 129 s | –
23 | CCOc1cccc2c1CCC(=O)N2CCCN1CCN(c2cccc(Cl)c2)CC1 | 0.87 µM | 353 s | <238 s | 113 s | <31 s | –
24 | COc1cccc2c1ccc(=O)n2CCCN1CCN(c2cccc(Cl)c2)CC1 | 0.98 µM | – | – | 122 s | 131 s | –
25 | COc1cccc2c1N(CCCN1CCN(c3cccc(Cl)c3)CC1)C(=O)CC2 | 0.6 µM | – | – | 128 s | 109 s | –
26 | COc1cccc2c1CCC(=O)N2CCCN1CCN(c2cccc(Br)c2)CC1 | 0.42 µM | 498 s | <267 s | 136 s | <61 s | –
27 | COc1cccc2c1CCC(=O)N2CCCN1CCN(c2cccc(O)c2)CC1 | – | 483 s | 400 s | – | – | IC50 [9]: 0.81 µM
28 | CC(C)=CCN1CC[C@@]2(C)c3cc(O)ccc3C[C@@H]1[C@@H]2C | – | 549 s | <370 s | 170 s | <72 s | –
29 | O=C1CCc2c(Cl)cccc2N1CCCN1CCN(c2cccc([N+](=O)[O-])c2)CC1 | 0.39 µM | – | – | 152 s | 110 s | –
30 | CSc1cccc2c1CCC(=O)N2CCCN1CCN(c2cccc(Cl)c2)CC1 | – | 363 s | 439 s | – | – | –
31 | COc1cccc(N2CCN(CC(=O)NC3c4c(O)c(C)cc(C)c4CC3(C)C)CC2)c1 (centres undefined) | > 15 µM | 625 s | <373 s | 210 s | <54 s | Time (Mus musculus [4]): 120 s; Time (Mus musculus [7]): 123 s; Time (Mus musculus [8]): 119 s
32 | COc1cccc2c1CCC(=O)N2CCCN1CCN(c2ccccc2Cl)CC1 | 0.26 µM | 465 s | 675 s | – | – | –
33 | COc1cccc2c1CCC(=O)N2CCCCN1CCN(c2cccc(Cl)c2)CC1 | – | 478 s | 549 s | – | – | –
34 | CCCOc1cccc(N2CCN(CCCN3C(=O)CCc4c(Cl)cccc43)CC2)c1 | 0.37 µM | 465 s | 393 s | – | – | –
35 | Nc1cccc(N2CCN(CCCN3C(=O)CCc4c(Cl)cccc43)CC2)c1 | 0.71 µM | 504 s | 646 s | – | – | –
36 | O=C1CCc2c(O)cccc2N1CCCN1CCN(c2cccc(Cl)c2)CC1 | – | 585 s | 516 s | – | – | –
37 | COc1cccc2c1CCC(=O)N2CCN1CCN(c2cccc(Cl)c2)CC1 | – | 498 s | 676 s | – | – | –
38 | COc1cccc2c1CCC(=O)N2CCCN1CCN(c2cccc(C#N)c2)CC1 | – | 553 s | 465 s | – | – | –
39 | COc1cccc2c1CCC(=O)N2CCCN1CCN(c2cc(Cl)cc(Cl)c2)CC1 | – | 363 s | 310 s | 133 s | 168 s | –
40 | CN1C(=O)CN=C(c2ccccc2)c2cc(Cl)ccc21 [DIAZEPAM] | – | 245 s | <709 s | – | – | –
41 | NC(=O)[C@@H]1CCCN1C(=O)[C@H](Cc1c[nH]cn1)NC(=O)[C@@H]1CCC(=O)N1 [PROTIRELIN] | – | 663 s | <377 s | 173 s | <44 s | –
42 | C[C@@H]1CN(CCCn2c3ccccc3c3ccccc32)C[C@H](C)N1 [RIMCAZOLE] | – | 482 s | 490 s | 131 s | 115 s | –
